According to PubChem BioAssay:
Calls of active or inactive are those of the source.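 The calls were made as follows, unless noted: active = GFP response above 150% of the DMSO level; inconclusive = fewer than 70 events counted for a yeast strain; inactive = the rest.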

Legend:
[1] = RPL19A-GFP modulators, yeast TOR pathway, confirmation, cell-based, S. cerevisiae, flow cytometry, cherry picks, mother/daughter gates (AID 2270;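 active = GFP response below 50% of the DMSO control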); details: S. cerevisiae RPL19A-GFP strain, 3 h, at 10 µM, stronger effect = lower value, 100 = same GFP as DMSO wells
[2] = LAP4-GFP expression modulators in yeast, confirmation, cell-based, cherry picks, flow cytometry, mother/daughter gates (AID 2271;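 active = GFP response above 150% of the DMSO control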;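 also: ratio of sample to DMSO plate mean so 100% equals DMSO level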); details: S. cerevisiae LAP4-GFP strain, 3 h, at 10 µM, stronger effect = higher value, 100 means same as DMSO control
Method in brief: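 Test system: GFP-fusion yeast strain. Medium: synthetic complete (SC) yeast growth medium. Timing: 3 h treatment at 30 °C with rotation. Measured by: GFP by flow cytometry. Control set: positive rapamycin (400 ng/mL), negative DMSO.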

[3] = modulators of MEP2-GFP levels in yeast, confirmation, S. cerevisiae, flow cytometry GFP, cherry picks (AID 2272;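 active = GFP response above 150% of the DMSO control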;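 also: ratio of well signal to plate DMSO mean so 100% equals DMSO level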); details: S. cerevisiae MEP2-GFP strain, 3 h, at 10 µM, stronger effect = higher value
[4] = AGP1-GFP expression modulators, hit retest, confirmation, cell-based, flow cytometry, S. cerevisiae, cherry picks (AID 2273);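 also: median GFP channel fluorescence over the whole cell population gate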; details: S. cerevisiae AGP1-GFP strain, 3 h, at 10 µM
[5] = modulators of CIT2-GFP expression in yeast, confirmation, S. cerevisiae, GFP fusion, cherry picks, mother/daughter gates (AID 2274); details: S. cerevisiae CIT2-GFP strain, flow cytometry, 3 h, at 10 µM, stronger effect = higher value
[6] = measured here: daughter cell gate
[7] = measured here: mother cell gate
[8] = measured here: daughter cell gate response
[9] = measured here: mother cell gate response

SMILES | GFP response vs DMSO [1] | GFP response vs DMSO [1, 6] [%] | GFP response vs DMSO [1, 7] [%] | GFP response relative to DMSO [2] | GFP response relative to DMSO [2, 8] [%] | GFP response relative to DMSO [2, 9] [%] | GFP response vs DMSO [3] | GFP response, % of DMSO [4] | GFP response, % of DMSO [5] | GFP response, % of DMSO [5, 6] [%] | GFP response, % of DMSO [5, 7] [%]
O=C(O)Cc1sc(Nc2ccc(F)cc2)nc1-c1cccs1 | 97.6% (inactive) | 99.4 | 97 | 129% (inactive) | 125 | 135 | 110% (inactive) | 108% (inactive) | 103% (inactive) | 103 | 103
O=C(NCCCSc1ccccc1)c1cc(Cl)ccc1O | 100% (inactive) | 98 | 102 | 108% (inactive) | 104 | 110 | 104% (inactive) | 90.5% (inactive) | 96.4% (inactive) | 96.4 | 94.5
O=C(N/N=C/c1ccc(Cl)cc1Cl)c1cccc(F)c1 | 97% (inactive) | 92.7 | 97.3 | 104% (inactive) | 98.2 | 109 | 103% (inactive) | 101% (inactive) | 86% (inactive) | 84.1 | 84.8
CCOC(=O)c1ccc(NC(=O)CCc2nc(-c3ccccc3Cl)no2)cc1 | 101% (inactive) | 100 | 102 | 103% (inactive) | 101 | 103 | 108% (inactive) | 97.5% (inactive) | 101% (inactive) | 102 | 98
CCC(C)(C)n1nnnc1C(c1ccc(O)c(OC)c1)N1CCc2ccccc2C1 (stereo not drawn) | 100% (inactive) | 99.6 | 97.6 | 117% (inactive) | 99.3 | 117 | 99.5% (inactive) | 117% (inactive) | 108% (inactive) | 108 | 105
COC(=O)C1=C(C)NC(C)=C(C(=O)OC)C1c1ccc(OC(=O)c2oc3ccccc3c2C)c(OC)c1 | 98.8% (inactive) | 98.1 | 98.8 | 90% (inactive) | 90.4 | 89.9 | 98.8% (inactive) | 103% (inactive) | 103% (inactive) | 102 | 104
Cc1ccc2c(nc3s/c(=C\c4ccc(-c5ccccc5C(=O)O)o4)c(=O)n32)c1C | 119% (inactive) | 117 | 117 | 243% (active) | 218 | 259 | 346% (active) | 119% (inactive) | 157% (active) | 158 | 154
COC(=O)c1ccccc1NC(=O)c1nc(S(=O)(=O)Cc2ccccc2)ncc1Cl | 102% (inactive) | 101 | 102 | 89% (inactive) | 92.5 | 92.1 | 100% (inactive) | 97.8% (inactive) | 104% (inactive) | 101 | 103
Cc1cccc(NC(=S)NCC23C=CC(O2)C2C(=O)N(c4ccc(Cl)cc4)C(=O)C23)c1 (stereo not drawn) | 100% (inactive) | 103 | 99.8 | 103% (inactive) | 102 | 104 | 102% (inactive) | 100% (inactive) | 104% (inactive) | 104 | 103
CNC(=O)/C(C#N)=C/c1c(N2CCCCCC2)nc2ccccn2c1=O | 98.7% (inactive) | 100 | 98.2 | 104% (inactive) | 104 | 106 | 112% (inactive) | 98.6% (inactive) | 108% (inactive) | 110 | 108
COCc1nnc(NC(=O)c2ccc(S(=O)(=O)N(C)c3ccccc3)cc2)o1 | 96.8% (inactive) | 96.6 | 97.1 | 101% (inactive) | 99.2 | 98.3 | 100% (inactive) | 92.5% (inactive) | 96.9% (inactive) | 97.2 | 97.3
Cc1ccc(-c2nc(NC(=O)c3nn(C)cc3[N+](=O)[O-])sc2C)cc1C | 101% (inactive) | 101 | 102 | 95.3% (inactive) | 92.2 | 99.5 | 97.5% (inactive) | 95.4% (inactive) | 93.5% (inactive) | 94.6 | 93.3
N#C/C(=C\c1c(N(Cc2ccccc2)Cc2ccccc2)nc2ccccn2c1=O)C(N)=O | 98.4% (inactive) | 99.2 | 98.2 | 99.8% (inactive) | 97.2 | 102 | 102% (inactive) | 104% (inactive) | 106% (inactive) | 101 | 109
O=S(=O)(c1ccc(Cl)cc1)c1ccccn1 | 96.2% (inactive) | 96.4 | 95.8 | 94.1% (inactive) | 96 | 93.4 | 101% (inactive) | 98.2% (inactive) | 103% (inactive) | 101 | 105
CNC(=O)/C(C#N)=C/c1c(N(Cc2ccccc2)Cc2ccccc2)nc2ccccn2c1=O | 97.3% (inactive) | 98.1 | 96.9 | 100% (inactive) | 99 | 101 | 93.1% (inactive) | 104% (inactive) | 100% (inactive) | 101 | 99.3
c1cnc2c(SCc3ccc(-c4nnco4)cc3)cccc2c1 | 98.2% (inactive) | 96.4 | 97.5 | 108% (inactive) | 108 | 110 | 106% (inactive) | 104% (inactive) | 94.4% (inactive) | 90.5 | 96
COc1ccc(-c2noc(CCC(=O)Nc3cccc(C)c3)n2)cc1 | 96.6% (inactive) | 96.7 | 96.2 | 109% (inactive) | 105 | 108 | 102% (inactive) | 96.9% (inactive) | 97.8% (inactive) | 98.3 | 94.5

SMILES | GFP response vs DMSO [1] | GFP response vs DMSO [1, 6] [%] | GFP response vs DMSO [1, 7] [%] | GFP response relative to DMSO [2] | GFP response relative to DMSO [2, 8] [%] | GFP response relative to DMSO [2, 9] [%] | GFP response vs DMSO [3] | GFP response, % of DMSO [4] | GFP response, % of DMSO [5] | GFP response, % of DMSO [5, 6] [%] | GFP response, % of DMSO [5, 7] [%]
COc1ccc(C(=O)C2CCCN(C(=O)c3cccs3)C2)cc1F (stereo not drawn) | 102% (inactive) | 101 | 101 | 98.2% (inactive) | 99.1 | 98.4 | 99% (inactive) | 103% (inactive) | 100% (inactive) | 103 | 99.3
CCOc1ccc(C(C)=O)cc1N1C(=O)C2C3C=CC(O3)C2C1=O (stereo not drawn) | 100% (inactive) | 105 | 95.6 | 136% (inactive) | 132 | 136 | 103% (inactive) | 97.9% (inactive) | 110% (inactive) | 110 | 104
O=C(NCc1ccccn1)c1cc(-c2ccc(Cl)cc2)oc1C(F)(F)F | 99.5% (inactive) | 98.4 | 99.8 | 103% (inactive) | 106 | 102 | 100% (inactive) | 99.4% (inactive) | 102% (inactive) | 98.1 | 101
CCCCn1c(=O)c(C(=O)OCC)c(O)c2ccccc21 | 106% (inactive) | 101 | 108 | 105% (inactive) | 102 | 108 | 99% (inactive) | 97.5% (inactive) | 94.4% (inactive) | 90.2 | 94.4
CC(=O)Nc1ccc(NC(=O)c2ccccc2F)cc1 | 99.8% (inactive) | 100 | 98.6 | 94.4% (inactive) | 94.2 | 94.1 | 99% (inactive) | 100% (inactive) | 103% (inactive) | 101 | 99.3
COc1ccc2c(c1)c(C(C)=O)c(C)n2-c1ccccc1OC | 96.5% (inactive) | 97.8 | 95.4 | 101% (inactive) | 99 | 101 | 101% (inactive) | 107% (inactive) | 103% (inactive) | 101 | 103
O=C(O)CSC1CC(=O)N(c2ccc(Cl)c(Cl)c2)C1=O (stereo not drawn) | 97.8% (inactive) | 97.8 | 97.5 | 108% (inactive) | 113 | 107 | 101% (inactive) | 101% (inactive) | 100% (inactive) | 99.3 | 100
COc1ccccc1-c1noc(CCC(=O)Nc2cccc(C(F)(F)F)c2)n1 | 98.2% (inactive) | 97.9 | 98.5 | 102% (inactive) | 104 | 100 | 107% (inactive) | 102% (inactive) | 100% (inactive) | 101 | 94.4
C=CCn1c(=N)c(C#N)cc2c(=O)n3ccccc3nc21 | 98% (inactive) | 95.4 | 93 | 99.2% (inactive) | 99.2 | 98.3 | 105% (inactive) | 100% (inactive) | 101% (inactive) | 97.2 | 87.8
CCc1ccc(CNC(=O)CCC(=O)N2Cc3cccc(OC)c3Oc3ncccc32)cc1 | 99.2% (inactive) | 98.8 | 99.9 | 94.4% (inactive) | 94.2 | 95.2 | 101% (inactive) | 96.7% (inactive) | 102% (inactive) | 105 | 94.4
Cc1cc(NC(=O)c2ccc3c(c2)OCCO3)ccc1NC(=O)c1cc2ccccc2o1 | 97.6% (inactive) | 99.5 | 96.5 | 89.4% (inactive) | 89.8 | 91.3 | 103% (inactive) | 93.2% (inactive) | 95.8% (inactive) | 97.6 | 97.1
CCCc1[nH]nc2c1C(c1ccc(OC(=O)c3ccco3)cc1)C(C#N)=C(N)O2 (stereo not drawn) | 99.9% (inactive) | 101 | 101 | 91.9% (inactive) | 92.2 | 91.6 | 124% (inactive) | 102% (inactive) | 105% (inactive) | 108 | 105
Oc1c(Br)cc(Br)cc1C=Nc1ccc2c(c1)OCO2 | 98.2% (inactive) | 88.5 | 98.5 | 190% (active) | 114 | 174 | 110% (inactive) | 99.3% (inactive) | 97.8% (inactive) | 98.3 | 91
Oc1ccc(C2Nc3cccc4cccc(c34)N2)cc1 | 99% (inactive) | 99.2 | 99.4 | 107% (inactive) | 105 | 111 | 97.8% (inactive) | 98.7% (inactive) | 100% (inactive) | 98.1 | 102
O=C(Nc1cccc(O)c1)c1ccccc1 | 94.6% (inactive) | 96.1 | 96.4 | 95.4% (inactive) | 97.6 | 95.1 | 98.3% (inactive) | 101% (inactive) | 98.3% (inactive) | 101 | 97.3
CCOc1ccc(N2C(=O)CC(Sc3ncccn3)C2=O)cc1 (stereo not drawn) | 98.2% (inactive) | 98.4 | 99.2 | 97.9% (inactive) | 97.6 | 98.3 | 100% (inactive) | 101% (inactive) | 104% (inactive) | 105 | 104
